{
  "source": "ChEMBL document CHEMBL1146258",
  "about": "“N6-Cycloalkyl-2-substituted adenosine derivatives as selective, high affinity adenosine A1 receptor agonists” (Bioorg Med Chem Lett, 2007)",
  "key": {"Adenosine receptor A2b": {"target": "T1, Adenosine receptor A2b (Homo sapiens, UniProt P29275)", "T1 sequence (P29275 whole entry)": "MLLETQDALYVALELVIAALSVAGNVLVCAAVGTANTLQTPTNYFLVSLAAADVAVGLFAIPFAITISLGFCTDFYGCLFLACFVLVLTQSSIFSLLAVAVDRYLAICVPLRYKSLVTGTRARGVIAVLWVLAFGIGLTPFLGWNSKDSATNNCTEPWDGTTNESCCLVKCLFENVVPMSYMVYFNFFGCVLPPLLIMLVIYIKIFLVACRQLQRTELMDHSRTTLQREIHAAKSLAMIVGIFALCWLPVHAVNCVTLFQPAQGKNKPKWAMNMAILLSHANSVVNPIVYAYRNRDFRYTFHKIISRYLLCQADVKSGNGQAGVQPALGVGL", "experiment": "Displacement of [3H]ZM241385 from adenosine A2B receptor expressed in HEK cells", "format": "cell-based, HEK293", "procedure,_shortened": "(§1)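 HEK cells expressing A2A or A2B receptor, [³H]-ZM241385 radioligand, run without GTP; Ki for the high-affinity (coupled) state. 95% confidence limits generally 15% of mean.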"}, "Adenosine receptor A2a": {"target": "Adenosine receptor A2a (Homo sapiens, UniProt P29274)", "sequence (P29274 whole entry)": "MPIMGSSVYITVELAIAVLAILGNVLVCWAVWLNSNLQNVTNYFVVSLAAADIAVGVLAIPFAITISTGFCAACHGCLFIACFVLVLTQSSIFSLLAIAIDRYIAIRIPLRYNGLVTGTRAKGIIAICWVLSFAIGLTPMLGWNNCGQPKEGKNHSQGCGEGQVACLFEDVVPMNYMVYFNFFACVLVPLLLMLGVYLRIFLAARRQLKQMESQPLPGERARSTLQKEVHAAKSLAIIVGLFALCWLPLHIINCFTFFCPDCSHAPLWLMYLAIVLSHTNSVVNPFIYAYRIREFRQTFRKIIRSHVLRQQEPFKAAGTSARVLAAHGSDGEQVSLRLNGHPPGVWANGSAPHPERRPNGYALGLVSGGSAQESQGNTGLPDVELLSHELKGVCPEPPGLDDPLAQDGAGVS", "experiment": "Displacement of [3H]ZM-241385 from A2A adenosine A2A receptor expressed in HEK cells", "format": "cell-based, HEK293", "procedure,_shortened": "as §1"}, "[1]": {"target": "Adenosine receptors; A1 & A3 (Homo sapiens) (UniProt P30542+P0DMS8)", "sequence (P30542 whole entry, looked up, one chain of several)": "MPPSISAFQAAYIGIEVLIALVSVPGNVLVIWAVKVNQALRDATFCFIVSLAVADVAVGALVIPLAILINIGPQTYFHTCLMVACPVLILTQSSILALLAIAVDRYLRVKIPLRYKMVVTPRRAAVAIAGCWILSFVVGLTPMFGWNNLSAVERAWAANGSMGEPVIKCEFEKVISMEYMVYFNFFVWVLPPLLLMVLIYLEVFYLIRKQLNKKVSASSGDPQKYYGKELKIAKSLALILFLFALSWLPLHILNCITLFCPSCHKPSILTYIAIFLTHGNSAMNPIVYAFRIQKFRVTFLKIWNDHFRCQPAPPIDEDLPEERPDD", "experiment": "Selectivity for adenosine A1 receptor over adenosine A3 receptor", "format": "protein assay", "procedure,_shortened": "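Ratio of A3 Ki-High (CHO-A3 cells, [¹²⁵I]-AB-MECA, no GTP) to A1 Ki-Low (DDT membranes, [³H]-CPX, with GTPγS).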"}, "Adenosine receptor A3": {"target": "T2, Adenosine receptor A3 (Homo sapiens, UniProt P0DMS8)", "T2 sequence (P0DMS8 whole entry)": "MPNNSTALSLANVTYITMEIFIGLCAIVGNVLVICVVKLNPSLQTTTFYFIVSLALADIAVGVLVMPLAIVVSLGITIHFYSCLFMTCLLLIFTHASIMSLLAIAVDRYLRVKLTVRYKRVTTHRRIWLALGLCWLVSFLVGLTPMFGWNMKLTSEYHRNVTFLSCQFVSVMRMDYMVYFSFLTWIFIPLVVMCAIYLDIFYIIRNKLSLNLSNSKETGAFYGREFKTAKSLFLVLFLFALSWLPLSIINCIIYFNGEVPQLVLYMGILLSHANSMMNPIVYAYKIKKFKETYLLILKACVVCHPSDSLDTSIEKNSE", "experiment": "Displacement of [125I]ABMECA from adenosine A3 receptor expressed in CHO cells", "format": "cell-based"}, "[2]": {"target": "T3, Adenosine receptor A1 (Rattus norvegicus) (UniProt P25099)", "T3 sequence (whole entry)": "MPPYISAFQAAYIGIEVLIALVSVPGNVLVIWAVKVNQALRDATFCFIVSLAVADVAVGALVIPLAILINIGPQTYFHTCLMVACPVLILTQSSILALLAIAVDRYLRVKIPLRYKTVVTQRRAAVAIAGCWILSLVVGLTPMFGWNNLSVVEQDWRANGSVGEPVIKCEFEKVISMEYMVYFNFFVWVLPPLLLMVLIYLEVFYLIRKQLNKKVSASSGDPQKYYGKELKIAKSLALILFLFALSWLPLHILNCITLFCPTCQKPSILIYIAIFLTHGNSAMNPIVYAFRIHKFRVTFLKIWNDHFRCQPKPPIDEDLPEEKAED", "experiment": "Agonist activity at adenosine A1 receptor in rat brain membrane assessed as stimulation of [35S]GTP-gamma-S binding relative to CPA", "format": "functional, cell membranes", "procedure,_shortened": "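Rat brain membranes; agonist-induced [³⁵S]GTPγS binding to G protein measured, with maximal stimulation by the full agonist CPA set as 100% and efficacy expressed relative to it.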"}, "[3]": {"target": "Adenosine receptor A1 (Mesocricetus auratus)", "experiment": "Displacement of [3H]CPX from adenosine A1 receptor in DDT membranes"}, "[4]": {"target": "Adenosine receptors; A1 & A2a (Homo sapiens) (UniProt P30542+P29274)", "experiment": "Selectivity for adenosine A1 receptor over adenosine A2A receptor", "format": "protein assay"}},
  "data": [
    {"smiles": "CCOC(=O)c1cnn(-c2nc(NC3CCCCC3)c3ncn([C@@H]4O[C@H](CO)[C@@H](O)[C@H]4O)c3n2)c1", "values": [
      {"measurement": "Ki", "setting": "Adenosine receptor A2b", "result": "> 6", "unit": "µM"},
      {"measurement": "Ki", "setting": "Adenosine receptor A2a", "result": "> 5", "unit": "µM"},
      {"measurement": "Ratio Ki", "setting": "[1]", "result": 1},
      {"measurement": "Ki", "setting": "Adenosine receptor A3", "result": 0.03, "unit": "µM"}
    ]},
    {"smiles": "OC[C@H]1O[C@@H](n2cnc3c(NC4CCCC4)nc(-n4cccn4)nc32)[C@H](O)[C@@H]1O", "values": [
      {"measurement": "Ki", "setting": "Adenosine receptor A2b", "result": "> 6", "unit": "µM"},
      {"measurement": "Ki", "setting": "Adenosine receptor A2a", "result": "> 5", "unit": "µM"},
      {"measurement": "Ratio Ki", "setting": "[1]", "result": 3},
      {"measurement": "Ki", "setting": "Adenosine receptor A3", "result": 0.105, "unit": "µM"}
    ]},
    {"smiles": "O=C(O)c1cnn(-c2nc(NC3CCCC3)c3ncn([C@@H]4O[C@H](CO)[C@@H](O)[C@H]4O)c3n2)c1", "values": [
      {"measurement": "Ki", "setting": "Adenosine receptor A2b", "result": "> 6", "unit": "µM"},
      {"measurement": "Intrinsic activity", "setting": "[2]", "result": 100, "unit": "%"},
      {"measurement": "Ki", "setting": "Adenosine receptor A2a", "result": "> 5", "unit": "µM"},
      {"measurement": "Ratio Ki", "setting": "[1]", "result": 468},
      {"measurement": "Ki", "setting": "Adenosine receptor A3", "result": 4.12, "unit": "µM"}
    ]},
    {"smiles": "CCNC(=O)c1cnn(-c2nc(NC3CCCC3)c3ncn([C@@H]4O[C@H](CO)[C@@H](O)[C@H]4O)c3n2)c1", "values": [
      {"measurement": "Ki", "setting": "Adenosine receptor A2b", "result": "> 6", "unit": "µM"},
      {"measurement": "Ki", "setting": "Adenosine receptor A2a", "result": "> 5", "unit": "µM"},
      {"measurement": "Ratio Ki", "setting": "[1]", "result": 20},
      {"measurement": "Ki", "setting": "Adenosine receptor A3", "result": 0.02, "unit": "µM"}
    ]},
    {"smiles": "CNC(=O)c1cnn(-c2nc(NC3CCCCC3)c3ncn([C@@H]4O[C@H](CO)[C@@H](O)[C@H]4O)c3n2)c1", "values": [
      {"measurement": "Ki", "setting": "Adenosine receptor A2b", "result": "> 6", "unit": "µM"},
      {"measurement": "Ki", "setting": "Adenosine receptor A2a", "result": "> 5", "unit": "µM"},
      {"measurement": "Ratio Ki", "setting": "[1]", "result": 19},
      {"measurement": "Ki", "setting": "Adenosine receptor A3", "result": 0.158, "unit": "µM"}
    ]},
    {"smiles": "CCNc1nc(-n2cc(-c3ccc(OC)cc3)cn2)nc2c1ncn2[C@@H]1O[C@H](CO)[C@@H](O)[C@H]1O", "values": [
      {"measurement": "Ki", "setting": "[3]", "result": 3.7, "unit": "µM"}
    ]},
    {"smiles": "CNC(=O)c1cnn(-c2nc(NC3CCCC3)c3ncn([C@@H]4O[C@H](CO)[C@@H](O)[C@H]4O)c3n2)c1", "values": [
      {"measurement": "Ki", "setting": "Adenosine receptor A2b", "result": "> 6", "unit": "µM"},
      {"measurement": "Ki", "setting": "Adenosine receptor A2a", "result": "> 5", "unit": "µM"},
      {"measurement": "Ratio Ki", "setting": "[1]", "result": 710},
      {"measurement": "Ki", "setting": "Adenosine receptor A3", "result": 1.42, "unit": "µM"}
    ]},
    {"smiles": "NC(=O)c1cnn(-c2nc(NC3CCCC3)c3ncn([C@@H]4O[C@H](CO)[C@@H](O)[C@H]4O)c3n2)c1", "values": [
      {"measurement": "Ki", "setting": "Adenosine receptor A2b", "result": "> 6", "unit": "µM"},
      {"measurement": "Ki", "setting": "Adenosine receptor A2a", "result": "> 5", "unit": "µM"},
      {"measurement": "Ratio Ki", "setting": "[4]", "result": "> 600"},
      {"measurement": "Ratio Ki", "setting": "[1]", "result": 633},
      {"measurement": "Ki", "setting": "Adenosine receptor A3", "result": 0.38, "unit": "µM"}
    ]},
    {"smiles": "CCOC(=O)c1cnn(-c2nc(NC3CCCC3)c3ncn([C@@H]4O[C@H](CO)[C@@H](O)[C@H]4O)c3n2)c1", "values": [
      {"measurement": "Ki", "setting": "Adenosine receptor A2b", "result": "> 6", "unit": "µM"},
      {"measurement": "Ki", "setting": "Adenosine receptor A2a", "result": "> 5", "unit": "µM"},
      {"measurement": "Ratio Ki", "setting": "[1]", "result": 21},
      {"measurement": "Ki", "setting": "Adenosine receptor A3", "result": 0.019, "unit": "µM"}
    ]},
    {"smiles": "CCOC(=O)c1cnn(-c2nc(NC34CCC(CC3)C4)c3ncn([C@@H]4O[C@H](CO)[C@@H](O)[C@H]4O)c3n2)c1", "values": [
      {"measurement": "Ki", "setting": "Adenosine receptor A2b", "result": "> 6", "unit": "µM"},
      {"measurement": "Ki", "setting": "Adenosine receptor A2a", "result": "> 5", "unit": "µM"},
      {"measurement": "Ratio Ki", "setting": "[1]", "result": 83},
      {"measurement": "Ki", "setting": "Adenosine receptor A3", "result": 0.25, "unit": "µM"}
    ]},
    {"smiles": "O=C(O)c1cnn(-c2nc(NC34CCC(CC3)C4)c3ncn([C@@H]4O[C@H](CO)[C@@H](O)[C@H]4O)c3n2)c1", "values": [
      {"measurement": "Ki", "setting": "Adenosine receptor A2b", "result": "> 6", "unit": "µM"},
      {"measurement": "Ki", "setting": "Adenosine receptor A2a", "result": "> 5", "unit": "µM"},
      {"measurement": "Ratio Ki", "setting": "[1]", "result": "> 5000"},
      {"measurement": "Ki", "setting": "Adenosine receptor A3", "result": "> 5", "unit": "µM"}
    ]},
    {"smiles": "OC[C@H]1O[C@@H](n2cnc3c(NC45CCC(CC4)C5)nc(-n4cccn4)nc32)[C@H](O)[C@@H]1O", "values": [
      {"measurement": "Ki", "setting": "Adenosine receptor A2b", "result": "> 6", "unit": "µM"},
      {"measurement": "Ki", "setting": "Adenosine receptor A2a", "result": "> 5", "unit": "µM"},
      {"measurement": "Ratio Ki", "setting": "[1]", "result": 3180},
      {"measurement": "Ki", "setting": "Adenosine receptor A3", "result": 1.27, "unit": "µM"}
    ]}
  ]
}
